Experimental data collected from several papers.
Compare with care: the assays were run in different laboratories.
Effect on: cell growth or viability

SMILES | cell line | assay | conditions | endpoint | value
COc1ccccc1S(=O)(=O)Nc1ccc2c(c1)CN(C)C(=O)N2 | NALM-6 | ATP luminescence |  | GI50 | 8000 nM
CNC(=O)c1ccccc1Sc1ccc2c(/C=C/c3ccccn3)n[nH]c2c1 | BaF3 | ATP luminescence | 72 h | GI50 | 1310 nM
O=C1Nc2ccccc2C1=NNc1nnc2n1N=C(c1ccccc1)CS2 | SF-268 | SRB | 10 µM | inhibition | 31%
CC(C)(C)n1ncc2c(Nc3ccc(OC(F)(F)F)cc3)ncnc21 | BaF3 | ATP luminescence |  | EC50 | > 10000 nM
COc1cc(N2CCC(N3CCN(C)CC3)CC2)ccc1Nc1ncc(Cl)c(Nc2ccccc2P(C)(C)=O)n1 | BaF3 |  | 72 h | GI50 | 2100 nM
Nc1n[nH]c2cc(I)ccc12 | BaF3 | CCK-8 |  | GI50 | > 10000 nM
Oc1ccc(Nc2nc(-c3ccc(Cl)cc3)cs2)cc1 | WM-115 | MTS | 48 h | IC50 | 23800 nM
COc1ccc(NC(=O)Nc2ccc(OCc3ncc(C)c(OC)c3C)cc2)cc1 | L02 | MTT | 72 h | IC50 | > 100000 nM
O=C(N/N=C/c1c(O)ccc2ccccc12)c1cc(-c2ccc3ccccc3c2)n[nH]1 | WM-115 | MTS | 72 h | IC50 | 1800 nM
COc1ccc(NC(=O)Nc2ccc(OCc3nccc(OCC(F)(F)F)c3C)cc2)cc1 | L02 | MTT | 72 h | IC50 | > 100000 nM
CNC(=O)c1ccccc1Sc1ccc2c(N)n[nH]c2c1 | BaF3 | CCK-8 |  | GI50 | 7900 nM
C=CC(=O)N1CCC[C@@H](n2nc(-c3ccc(Oc4ccccc4)cc3)c3c(N)ncnc32)C1 | NALM-6 | ATP luminescence | 72 h | GI50 | 2800 nM
COc1cccc(Oc2ccccc2NC(=O)CNC(=O)c2cccc3ccccc23)c1 | SF-268 | SRB | 48 h | GI50 | 550 nM
COc1ccc(-c2ccc(-c3ccc(C(=N)N)nc3)s2)cc1 | SF-268 | SRB |  | GI50 | 1760 nM
COc1ccnc(COc2ccc(NC(=O)Nc3cccc(C(F)(F)F)c3)cc2)c1OC | L02 | MTT | 72 h | IC50 | > 100000 nM
COc1cc(-c2ccc(-c3ccc(C(=N)N)nc3)s2)cc(OC)c1OC | SF-268 | SRB |  | GI50 | 14600 nM
CNC(=O)c1cc(Oc2ccc(NC(=O)Nc3ccc(Cl)c(C(F)(F)F)c3)c(F)c2)ccn1 | BaF3 | ATP luminescence | 72 h | GI50 | 1820 nM
